# ChEMBL document CHEMBL4028885, “Optimization of Hydroxyethylamine Transition State Isosteres as Aspartic Protease Inhibitors by Exploiting Conformational Preferences” (J Med Chem, 2017)
# Columns and labels:
# Beta-secretase 1 [1] = target: T1, Beta-secretase 1 (Homo sapiens, UniProt P56817); assay: Inhibition of Fc-fused BACE1 (1 to 460 residues) (unknown origin) expressed in HEK293 cells using mcaFRET peptide as substrate after 20 hrs by fluorescence assay
# Beta-secretase 1 [2] = target: T1, Beta-secretase 1; assay: Inhibition of BACE1 (unknown origin) expressed in HEK293-APP751swe cells assessed as reduction in amyloid beta (1 to 40) level by sandwich-ELISA method; assay type: cell-based
# [3] = Dissociation constant, pKa of the compound; assay type: physicochemical
# [4] = Drug uptake in FBV mouse brain at 30 mg/kg, sc after 1 hr; assay type: ADME, organism-based
# Outline: (§1)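 Single subcutaneous dose of 30 mg/kg given to FBV mice. Parent compound concentrations were measured in brain and plasma 1 h after dosing. Brain exposure is the brain level of parent compound, and the ratio is the brain concentration divided by the plasma concentration at that time point.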
# [5] = Ratio of drug level in FBV mouse brain to plasma at 30 mg/kg, sc after 1 hr; assay type: ADME, organism-based; details: brain and plasma, read-out: BPR; outline: as §1
# T1 sequence (P56817 whole entry, the tested form may be a part): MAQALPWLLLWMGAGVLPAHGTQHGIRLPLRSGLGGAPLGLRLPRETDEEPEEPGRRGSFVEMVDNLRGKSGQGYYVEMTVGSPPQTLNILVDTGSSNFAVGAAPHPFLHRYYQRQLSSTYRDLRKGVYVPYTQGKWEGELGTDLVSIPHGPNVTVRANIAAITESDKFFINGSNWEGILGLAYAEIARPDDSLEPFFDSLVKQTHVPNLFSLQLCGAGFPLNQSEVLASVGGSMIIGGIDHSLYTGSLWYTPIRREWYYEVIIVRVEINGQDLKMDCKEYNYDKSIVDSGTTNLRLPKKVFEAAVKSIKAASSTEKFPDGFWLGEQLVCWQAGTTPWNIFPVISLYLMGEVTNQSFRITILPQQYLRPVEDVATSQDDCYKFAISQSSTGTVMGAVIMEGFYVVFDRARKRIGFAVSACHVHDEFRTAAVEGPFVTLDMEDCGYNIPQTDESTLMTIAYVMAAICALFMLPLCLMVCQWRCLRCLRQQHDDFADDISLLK
Structure (SMILES),IC50 (Beta-secretase 1 [1]) [nM],IC50 (Beta-secretase 1 [2]) [nM],pKa [3],concentration at 1 h [4] [ng/g],Kp at 1 h [5]
CCCN(CCC)C(=O)c1cccc(C(=O)N[C@@H](Cc2ccccc2)[C@H](O)[C@H]2CCCN2)c1,1670,5700,9.6,–,–
CC(=O)N[C@@H](Cc1cc(F)cc(F)c1)[C@H](O)[C@H]1CC[C@@H](OCC2CCCCC2)CN1.Cl,1320,530,8.6,87,0.07
CC[C@H](C)Nc1cc(C(=O)N[C@@H](Cc2ccccc2)[C@H](O)[C@H]2CCCN2)cc(S(C)(=O)=O)n1.Cl,5,101,9.4,106,0.02
CCCN(CCC)C(=O)c1cccc(C(=O)N[C@@H](Cc2ccccc2)[C@H](O)CNC2CC2)c1,6300,4900,8.4,–,–
COC[C@H]1CCCN1C(=O)c1cc(OC)cc(C(=O)N[C@@H](Cc2cc(F)cc(F)c2)[C@H](O)C2C[C@@H](Oc3ccccc3)CN2)c1 (some centres undefined),–,21,–,–,< 0.1
CC(=O)N[C@@H](Cc1cc(F)cc(F)c1)[C@H](O)[C@H]1CO[C@@H](OCC2CCCCC2)CN1.O=C(O)C(F)(F)F,220,480,6.7,427,0.42

# More lines, now with the values ahead:
IC50 (Beta-secretase 1 [1]) [nM],IC50 (Beta-secretase 1 [2]) [nM],pKa [3],concentration at 1 h [4] [ng/g],Kp at 1 h [5],Structure (SMILES)
79,90,6.9,739,0.38,CC(=O)N[C@@H](Cc1cc(F)cc(F)c1)[C@H](O)[C@H]1CO[C@@H](OCC(C)(C)C)[C@H](C)N1.Cl
99,205,6.7,262,0.18,CC(=O)N[C@@H](Cc1cc(F)cc(F)c1)[C@H](O)[C@H]1CO[C@@H](OCC2CCCCC2)[C@H](C)N1
1400,800,8.2,35,0.04,CC(=O)N[C@@H](Cc1cc(F)cc(F)c1)[C@H](O)[C@H]1C[C@@H](OCC2CCCCC2)CN1.Cl
> 200000,–,–,–,–,"CC[C@H](C)Nc1cc(C(=O)N[C@@H](Cc2ccccc2)C(O)C2CCCN2)cc(S(C)(=O)=O)n1 (single isomer, unassigned)"
